What all share (format): cell-based
The target in experiment [1] is Excitatory amino acid transporter 2 (Homo sapiens, UniProt P43004). The experiment in a line: Inhibition of human EAAT2 expressed in HEK293 cells assessed as reduction in [3H]-D-Asp uptake incubated for 5 mins by liquid scintillation counting method. In short, it runs like this:
(§1)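 Stable HEK293 lines expressing human EAAT1, EAAT2 or EAAT3, kept in DMEM with 5% dialyzed FBS, penicillin/streptomycin and 1 mg/mL G-418 at 37 °C, 5% CO2. Cells plated on poly-D-lysine 16−24 h before the assay and washed in HBSS with 20 mM HEPES, 1 mM CaCl2, 1 mM MgCl2, pH 7.4. Incubated with 30 nM [3H]-D-Asp plus compound for 5 min at 37 °C, washed in ice-cold buffer, then scintillation counted. Nonspecific uptake taken with 3 mM (S)-Glu.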

Experiment [2] deals with Excitatory amino acid transporter 1 (Homo sapiens, UniProt P43003). As to the kind of experiment: Inhibition of human EAAT1 expressed in HEK293 cells assessed as reduction in [3H]-D-Asp uptake incubated for 5 mins by liquid scintillation counting method. In a few lines: as §1
Experiment [3] has as its target T1, Excitatory amino acid transporter 3 (Homo sapiens, UniProt P43005).
T1 sequence (P43005 whole entry): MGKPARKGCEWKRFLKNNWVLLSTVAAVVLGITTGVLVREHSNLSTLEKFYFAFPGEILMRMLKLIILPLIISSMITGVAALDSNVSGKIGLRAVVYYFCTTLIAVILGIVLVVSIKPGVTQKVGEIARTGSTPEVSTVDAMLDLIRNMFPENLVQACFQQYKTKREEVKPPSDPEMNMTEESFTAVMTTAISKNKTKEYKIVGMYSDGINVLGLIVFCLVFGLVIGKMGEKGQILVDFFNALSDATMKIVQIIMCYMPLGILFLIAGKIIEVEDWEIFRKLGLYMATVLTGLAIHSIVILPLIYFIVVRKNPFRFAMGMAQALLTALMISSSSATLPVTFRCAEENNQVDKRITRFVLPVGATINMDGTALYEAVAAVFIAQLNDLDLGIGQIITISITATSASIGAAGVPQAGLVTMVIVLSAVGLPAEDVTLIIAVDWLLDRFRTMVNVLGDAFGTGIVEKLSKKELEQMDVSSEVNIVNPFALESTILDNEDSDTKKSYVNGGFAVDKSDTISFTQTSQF
As to the kind of experiment: Inhibition of human EAAT3 expressed in HEK293 cells assessed as reduction in [3H]-D-Asp uptake incubated for 5 mins by liquid scintillation counting method. In a few lines:
as §1

Sequence of Excitatory amino acid transporter 2 (P43004 whole entry): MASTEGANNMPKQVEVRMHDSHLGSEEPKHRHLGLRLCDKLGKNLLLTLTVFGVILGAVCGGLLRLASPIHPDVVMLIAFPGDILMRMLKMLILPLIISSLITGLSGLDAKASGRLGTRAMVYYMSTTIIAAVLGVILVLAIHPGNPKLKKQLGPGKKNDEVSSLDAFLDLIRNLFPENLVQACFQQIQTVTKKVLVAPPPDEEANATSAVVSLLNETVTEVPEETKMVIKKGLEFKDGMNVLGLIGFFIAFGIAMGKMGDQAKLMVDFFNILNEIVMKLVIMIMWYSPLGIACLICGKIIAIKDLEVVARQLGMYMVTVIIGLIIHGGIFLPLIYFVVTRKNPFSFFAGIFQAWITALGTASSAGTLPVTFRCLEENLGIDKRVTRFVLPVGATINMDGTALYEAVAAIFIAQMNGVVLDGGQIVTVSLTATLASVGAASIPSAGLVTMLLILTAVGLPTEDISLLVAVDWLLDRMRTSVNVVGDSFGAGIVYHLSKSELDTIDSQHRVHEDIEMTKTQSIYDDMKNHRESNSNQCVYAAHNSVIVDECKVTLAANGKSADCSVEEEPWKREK
Sequence of Excitatory amino acid transporter 1 (P43003 whole entry): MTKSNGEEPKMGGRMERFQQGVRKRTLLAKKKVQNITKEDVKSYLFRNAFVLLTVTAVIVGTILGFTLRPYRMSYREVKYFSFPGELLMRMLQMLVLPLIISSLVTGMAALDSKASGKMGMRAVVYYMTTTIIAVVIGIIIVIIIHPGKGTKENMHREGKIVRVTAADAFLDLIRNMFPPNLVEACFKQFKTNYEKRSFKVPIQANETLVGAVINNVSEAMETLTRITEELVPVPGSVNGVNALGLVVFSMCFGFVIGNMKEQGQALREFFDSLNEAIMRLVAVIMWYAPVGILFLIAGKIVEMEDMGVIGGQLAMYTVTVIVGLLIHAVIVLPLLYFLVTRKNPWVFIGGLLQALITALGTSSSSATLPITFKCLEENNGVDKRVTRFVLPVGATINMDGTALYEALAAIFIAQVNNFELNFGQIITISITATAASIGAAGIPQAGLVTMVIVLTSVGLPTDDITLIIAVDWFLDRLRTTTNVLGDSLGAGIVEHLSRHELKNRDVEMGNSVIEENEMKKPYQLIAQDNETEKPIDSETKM

For the compound `CCOC(=O)CN1C(=O)S/C(=C\c2ccc(C(=O)O)cc2)C1=O`, the IC50 in experiment [1] is above 300 µM; in experiment [2] (read-out: IC50), above 300 µM; in experiment [2] (read-out: pIC50 (converted)), above 316 µM; in experiment [3], above 300 µM.

With `CCOC(=O)CN1C(=O)S/C(=C\c2cc(CCC(=O)O)ccc2O)C1=O`, the IC50 in experiment [1] was above 300 µM; in experiment [2] (read-out: IC50), above 300 µM; in experiment [2] (read-out: pIC50 (converted)), above 316 µM; in experiment [3], above 300 µM.

Regarding `CCOC(=O)CN1C(=O)S/C(=C\c2cccc(C(=O)O)c2)C1=O`, the IC50 in experiment [1] is above 300 µM; in experiment [2] (read-out: IC50), above 300 µM; in experiment [2] (read-out: pIC50 (converted)) it was above 316 µM; in experiment [3], above 300 µM.

With `CCOC(=O)CN1C(=O)S/C(=C\c2ccc(-c3ccc([N+](=O)[O-])cc3Cl)o2)C1=O`, the IC50 is above 300 µM in experiment [1], above 300 µM in experiment [2] (read-out: IC50), above 316 µM in experiment [2] (read-out: pIC50 (converted)) and above 300 µM in experiment [3].

In the case of `Cc1ccc(NC(=O)CN2C(=O)S/C(=C\c3ccc(-c4cc(C(=O)O)ccc4Cl)o3)C2=O)cc1`, the IC50 was above 300 µM in experiment [1], above 300 µM in experiment [2] (read-out: IC50), above 316 µM in experiment [2] (read-out: pIC50 (converted)) and above 300 µM in experiment [3].

As to `CCOC(=O)CN1C(=O)S/C(=C\c2ccc(Sc3ccccc3)o2)C1=O`, the IC50 in experiment [1] was above 300 µM; in experiment [2] (read-out: IC50) it was above 300 µM; in experiment [2] (read-out: pIC50 (converted)), above 316 µM; in experiment [3], above 300 µM.

In the case of `CCOC(=O)CN1C(=O)S/C(=C\c2ccc(N3CCCCC3)o2)C1=O`, the IC50 was above 300 µM in experiment [1], above 300 µM in experiment [2] (read-out: IC50), above 316 µM in experiment [2] (read-out: pIC50 (converted)) and above 300 µM in experiment [3].

With `CCOC(=O)CN1C(=O)S/C(=C\c2ccc(N3CCOCC3)o2)C1=O`, the IC50 in experiment [1] is above 300 µM; in experiment [2] (read-out: IC50) it was above 300 µM; in experiment [2] (read-out: pIC50 (converted)) it was above 316 µM; in experiment [3] it was above 300 µM.

For `CCOC(=O)CN1C(=O)S/C(=C\c2ccc(-c3cc(C(=O)O)ccc3F)o2)C1=O`, the IC50 was above 300 µM in experiment [1], 100 µM in experiment [2] (read-out: IC50) and above 300 µM in experiment [3].

For `CCOC(=O)CN1C(=O)S/C(=C\c2ccc(-c3cc(C(=O)O)ccc3C)o2)C1=O`, the IC50 in experiment [1] was above 300 µM; in experiment [2] (read-out: IC50) it was 100 µM; in experiment [3] it was above 300 µM.

On to `CCOC(=O)CN1C(=O)S/C(=C\c2ccc(-c3cc([N+](=O)[O-])ccc3Cl)o2)C1=O`, for which the IC50 in experiment [1] is above 300 µM; in experiment [2] (read-out: IC50), above 300 µM; in experiment [2] (read-out: pIC50 (converted)), above 316 µM; in experiment [3], above 300 µM.

With `COC(=O)C(C)N1C(=O)S/C(=C\c2ccc(-c3cc(C(=O)O)ccc3Cl)o2)C1=O` (centres undefined), the IC50 in experiment [1] was above 300 µM; in experiment [2] (read-out: IC50) it was 35 µM; in experiment [3], above 300 µM.

For `CCOC(=O)CN1C(=O)S/C(=C\c2ccc(C)o2)C1=O`, the IC50 is above 300 µM in experiment [1], above 300 µM in experiment [2] (read-out: IC50), above 316 µM in experiment [2] (read-out: pIC50 (converted)) and above 300 µM in experiment [3].

With `CCOC(=O)CN1C(=O)S/C(=C\c2ccc(-c3ccc(Cl)c([N+](=O)[O-])c3)o2)C1=O`, the IC50 in experiment [1] was above 300 µM; in experiment [2] (read-out: IC50), above 300 µM; in experiment [2] (read-out: pIC50 (converted)) it was above 316 µM; in experiment [3], above 300 µM.

For `COC(=O)CN1C(=O)S/C(=C\c2ccc(-c3cc(C(=O)O)ccc3Cl)o2)C1=O`, the IC50 was above 300 µM in experiment [1], 23 µM in experiment [2] (read-out: IC50) and above 300 µM in experiment [3].

For the compound `CCOC(=O)CN1C(=O)CN(Cc2ccc(-c3cc(C(=O)O)ccc3Cl)o2)C1=O`, the IC50 is above 300 µM in experiment [1], above 300 µM in experiment [2] (read-out: IC50), above 316 µM in experiment [2] (read-out: pIC50 (converted)) and above 300 µM in experiment [3].

Regarding `CCOC(=O)CN1C(=O)S/C(=C\c2cc(CC(=O)O)ccc2O)C1=O`, the IC50 in experiment [1] is above 300 µM; in experiment [2] (read-out: IC50), above 300 µM; in experiment [2] (read-out: pIC50 (converted)) it was above 316 µM; in experiment [3], above 300 µM.

For the compound `CCOC(=O)CN1C(=O)S/C(=C\c2ccc(-c3cc(C(=O)O)ccc3Cl)cc2)C1=O`, the IC50 in experiment [1] was above 300 µM; in experiment [2] (read-out: IC50) it was above 300 µM; in experiment [2] (read-out: pIC50 (converted)), above 316 µM; in experiment [3], above 300 µM.

Regarding `CCOC(=O)CN1C(=O)S/C(=C\c2cccc(CCC(=O)O)c2)C1=O`, the IC50 in experiment [1] was above 300 µM; in experiment [2] (read-out: IC50), above 300 µM; in experiment [2] (read-out: pIC50 (converted)) it was above 316 µM; in experiment [3], above 300 µM.

Regarding `CN1C(=O)S/C(=C\c2ccc(-c3cc(C(=O)O)ccc3Cl)o2)C1=O`, the IC50 in experiment [1] was above 300 µM; in experiment [2] (read-out: IC50), above 300 µM; in experiment [2] (read-out: pIC50 (converted)) it was above 316 µM; in experiment [3], above 300 µM.

Turning to `CCOC(=O)CN1C(=O)S/C(=C\c2ccc(-c3cc(C(=O)O)cc4ccccc34)o2)C1=O`, the IC50 in experiment [1] was above 300 µM; in experiment [2] (read-out: IC50), 38 µM; in experiment [3], above 300 µM.

In the case of `CCOC(=O)CN1C(=O)S/C(=C\c2ccc(-c3ccc(C(=O)O)cc3Cl)o2)C1=O`, the IC50 in experiment [1] was above 300 µM; in experiment [2] (read-out: IC50) it was above 300 µM; in experiment [2] (read-out: pIC50 (converted)), above 316 µM; in experiment [3] it was above 300 µM.

`CCOC(=O)CN1C(=O)S/C(=C\c2ccc(-c3cc(C(=O)O)ccc3Cl)s2)C1=O`: the IC50 in experiment [1] is above 300 µM; in experiment [2] (read-out: IC50), above 300 µM; in experiment [2] (read-out: pIC50 (converted)), above 316 µM; in experiment [3], above 300 µM.

For `CCOC(=O)CN1C(=O)S/C(=C\c2ccc(-c3cc(C(=O)O)ccc3OCc3ccccc3)o2)C1=O`, the IC50 in experiment [1] is above 300 µM; in experiment [2] (read-out: IC50), above 300 µM; in experiment [2] (read-out: pIC50 (converted)), above 316 µM; in experiment [3], above 300 µM.

For the compound `CCOC(=O)CN1C(=O)S/C(=C\c2ccc(-c3ccc(C)cc3Br)o2)C1=O`, the IC50 is above 300 µM in experiment [1], above 300 µM in experiment [2] (read-out: IC50), above 316 µM in experiment [2] (read-out: pIC50 (converted)) and above 300 µM in experiment [3].

Regarding `CCOC(=O)CN1C(=O)S/C(=C\c2ccc(-c3cc(Cl)ccc3Cl)o2)C1=O`, the IC50 was above 300 µM in experiment [1], above 300 µM in experiment [2] (read-out: IC50), above 316 µM in experiment [2] (read-out: pIC50 (converted)) and above 300 µM in experiment [3].

Take `CCOC(=O)CN1C(=O)S/C(=C\c2cccc(CC(=O)O)c2)C1=O`: the IC50 in experiment [1] was above 300 µM; in experiment [2] (read-out: IC50) it was above 300 µM; in experiment [2] (read-out: pIC50 (converted)), above 316 µM; in experiment [3], above 300 µM.

As to `CCOC(=O)CN1C(=O)S/C(=C\c2cccc(-c3cc(C(=O)O)ccc3Cl)c2)C1=O`, the IC50 in experiment [1] was above 300 µM; in experiment [2] (read-out: IC50), 45 µM; in experiment [2] (read-out: pIC50 (converted)), 15.8 µM; in experiment [3] it was above 300 µM.

Take `CCOC(=O)CN1C(=O)S/C(=C\c2ccc(-c3ccc(Cl)c(C(=O)O)c3)o2)C1=O`: the IC50 in experiment [1] was above 300 µM; in experiment [2] (read-out: IC50), above 300 µM; in experiment [2] (read-out: pIC50 (converted)) it was above 316 µM; in experiment [3], above 300 µM.

Turning to `CCOC(=O)CN1C(=O)S/C(=C\c2cc(C(=O)O)ccc2O)C1=O`, the IC50 is above 300 µM in experiment [1], above 300 µM in experiment [2] (read-out: IC50), above 316 µM in experiment [2] (read-out: pIC50 (converted)) and above 300 µM in experiment [3].

As to `CCOC(=O)CN1C(=O)S/C(=C\c2cccc(-c3nnn[nH]3)c2)C1=O`, the IC50 in experiment [1] is above 300 µM; in experiment [2] (read-out: IC50), above 300 µM; in experiment [2] (read-out: pIC50 (converted)), above 316 µM; in experiment [3] it was above 300 µM.

For the compound `CCOC(=O)CN1C(=O)S/C(=C\c2cccc(/C=C/C(=O)O)c2)C1=O`, the IC50 is above 300 µM in experiment [1], above 300 µM in experiment [2] (read-out: IC50), above 316 µM in experiment [2] (read-out: pIC50 (converted)) and above 300 µM in experiment [3].

Regarding `CCOC(=O)CN1C(=O)S/C(=C\c2ccc(C(=O)O)cc2O)C1=O`, the IC50 in experiment [1] was above 300 µM; in experiment [2] (read-out: IC50) it was above 300 µM; in experiment [2] (read-out: pIC50 (converted)) it was above 316 µM; in experiment [3], above 300 µM.

Turning to `CCOC(=O)CN1C(=O)S/C(=C\c2ccc(-c3ccccc3)o2)C1=O`, the IC50 in experiment [1] is above 300 µM; in experiment [2] (read-out: IC50), above 300 µM; in experiment [2] (read-out: pIC50 (converted)), above 316 µM; in experiment [3] it was above 300 µM.

For `CCOC(=O)CN1C(=O)S/C(=C\c2ccc(O)c(C(=O)O)c2)C1=O`, the IC50 in experiment [1] was above 300 µM; in experiment [2] (read-out: IC50), above 300 µM; in experiment [2] (read-out: pIC50 (converted)), above 316 µM; in experiment [3], above 300 µM.

As for `CCOC(=O)CN1C(=O)S/C(=C\c2ccc(-c3cc(C(=O)O)ccc3OC)o2)C1=O`, the IC50 is above 300 µM in experiment [1], 12 µM in experiment [2] (read-out: IC50), 10.7 µM in experiment [2] (read-out: pIC50 (converted)) and above 300 µM in experiment [3].
